Screening data from PubChem.
Mdm2 ligase inh = MDM2-luciferase reporter signal enhancers, primary screen, MDM2 E3 ligase inhibitor project, cell-based, luminescence, 1536-well. signal enhancement, % at 5 µM. actives 0.11% (n = 210,000). cell-based MDM2 ubiquitination luciferase reporter, 2 h; 0 = plate control, 100 = twice control, blank-subtracted. E3 ubiquitin-protein ligase Mdm2 (Homo sapiens), Q00987. AID 1230, 2008;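 active = signal enhancement of 30% or more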;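 note: luminescence tracks abundance of the self-degrading MDM2-luciferase fusion protein; higher signal means inhibition of MDM2 E3 ligase activity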
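Test system: mammalian cells stably expressing self-ubiquitinating, self-degrading MDM2 E3–luciferase fusion; Amount: 2000 cells in each well; Medium: DMEM; Schedule: 4 h settle plus 2 h compound, 37 °C; Technique: SteadyLite luciferase luminescence after 15 min room-temperature reagent incubation; Benchmarks: plate control and blank wells.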
TNF necrop inh = inhibitors of TNF-alpha triggered necroptosis, primary screen, cell-based, Jurkat FADD-/-, single concentration. actives 0.068% (n = 220,000). AID 463075, 2010. activation (protection from cell death), % at 10 µM. Jurkat FADD-/- TNF necroptosis rescue, ATP luminescence, 24 h; 0 = TNF only, 100 = no-TNF cells;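 active = activation, meaning protection from cell death, of at least 50% relative to plate controls; inactive = activation below 50%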;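 note: necroptosis triggered by 40 ng/mL TNF-alpha added together with compound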
Pf gametocyte = late stage P. falciparum gametocyte viability inhibitors, primary screen, ATP luminescence, HTS; P. falciparum stage V gametocytes, 24 h; inhibition, % at 10.9 µM; actives 0.065% (n = 150,000); AID 743093, 2013;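 active = inhibition above the mean plus 3 SD of compounds within the control limits, set per campaign, cut at about 38% in these data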;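 note: 0% = DMSO wells and 100% = medium only without gametocytes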
zVAD death inh = inhibitors of zVAD-triggered necroptosis, primary screen, L929 cells. L929 zVAD necroptosis rescue, ATP luminescence, 24 h; with zVAD 60 µM. viability rescue, % at 10 µM. actives 0.38% (n = 220,000). AID 1377, 2008;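 active = activation, scaled between plate controls, above about 75%, limit read from the data; inactive = activation under that limit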;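 note: 0% = zVAD with DMSO and 100% = DMSO alone without zVAD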
Rad51 HR inh = human RAD51 strand exchange inhibitors, primary screen, biochemical, fluorescence; DNA repair protein RAD51 homolog 1 (Homo sapiens), Q06609; hRad51 DNA strand exchange, fluorescence dequenching; inhibition, % at 10 µM; actives 0.085% (n = 200,000);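 active = inhibition above 40% at the single screening dose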;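 note: 0% = DMSO control wells and 100% = blanks with heterologous ssDNA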
Target sequence (Q06609 whole entry, looked up): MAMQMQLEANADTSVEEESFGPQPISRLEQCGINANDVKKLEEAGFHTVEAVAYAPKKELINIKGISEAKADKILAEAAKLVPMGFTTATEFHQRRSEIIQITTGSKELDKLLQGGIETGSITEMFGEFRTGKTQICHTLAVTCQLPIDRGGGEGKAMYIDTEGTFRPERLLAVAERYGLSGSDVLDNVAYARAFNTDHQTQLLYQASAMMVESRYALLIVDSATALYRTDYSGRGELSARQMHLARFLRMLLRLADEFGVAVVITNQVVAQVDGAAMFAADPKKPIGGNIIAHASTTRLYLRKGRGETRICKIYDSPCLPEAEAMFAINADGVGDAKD
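Test system – preformed human Rad51 ssDNA filaments · Reagent – Donor/quencher-labelled 47-bp dsDNA substrate · Incubation – 37 °C 15-min filament assembly, 30-min compound preincubation, 15-min exchange · Signal – FRET fluorescence dequenching, excitation 485 nm, emission 520 nm · Read-out – percent inhibition from fluorescence, normalised to plate control and blank means · Benchmarks – plate control and blank wells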
Starred values were filed as active, the others as inactive. The list is not random: actives were taken first. Their share in the collection is about 0.58%.

`CCc1c(C(=O)OCc2ccccc2)[nH]c(C)c1C` gave Mdm2 ligase inh -8, TNF necrop inh 0, Pf gametocyte 21, zVAD death inh 68 and Rad51 HR inh 3.
For Oc1[nH]c2ccccc2c1N=NC(=S)N1CCOCC1 the results were Mdm2 ligase inh 31*, TNF necrop inh -18, zVAD death inh 50 and Rad51 HR inh 3.
Cc1ccc(Cn2cnc3sc4c(c3c2=O)CCC4)c(C)c1 was read as Mdm2 ligase inh 9, TNF necrop inh 92*, zVAD death inh 0 and Rad51 HR inh 5.
`CC(C)Nc1ccc(Nc2ccnc3cc4ccccc4cc23)cc1` gave Mdm2 ligase inh -8, TNF necrop inh -30, Pf gametocyte 5, zVAD death inh -3 and Rad51 HR inh 46*.
Screening CCOC(=O)C1CCN(c2ncnc3c2nnn3Cc2ccccc2Cl)CC1 returned Mdm2 ligase inh 13, TNF necrop inh -1, Pf gametocyte -13, zVAD death inh 0 and Rad51 HR inh 55*.
COC(=O)c1ccc(-n2c(C)cc(C(=O)CSc3cccc[n+]3[O-])c2C)cc1 was read as Mdm2 ligase inh -13, TNF necrop inh -2, Pf gametocyte 36, zVAD death inh 0 and Rad51 HR inh 73*.
Screening COc1ccc(-c2[nH]ncc2-c2csc(C)n2)c(O)c1 returned Mdm2 ligase inh -12, TNF necrop inh 1, Pf gametocyte 39*, zVAD death inh 1 and Rad51 HR inh -6.
`CCC1CCCCN1C(=O)c1sc2ncnc(N(CC)CC)c2c1C` (stereo not given) gave Mdm2 ligase inh -3, TNF necrop inh 0, zVAD death inh 1 and Rad51 HR inh 10.
For Nc1ccc(Nc2ccccc2N)cc1 the results were Mdm2 ligase inh 9, TNF necrop inh -17, zVAD death inh 9 and Rad51 HR inh -1.
Cc1ccc2c(c1)C=CC(C)(C)S2=O (stereo not given) was read as Mdm2 ligase inh 118*, TNF necrop inh 2, Pf gametocyte 4, zVAD death inh 1 and Rad51 HR inh -12.
For Cn1c(=O)cc(OCCCC(=O)Nc2ccccn2)c2ccccc21 the results were Mdm2 ligase inh 2, TNF necrop inh 6, Pf gametocyte -24, zVAD death inh 89* and Rad51 HR inh -7.
Screening Nc1nnc(/C=C/c2ccccc2Cl)s1 returned Mdm2 ligase inh -19, TNF necrop inh -7, Pf gametocyte -1, zVAD death inh -1 and Rad51 HR inh 2.
`Cc1cc(=O)n2[nH]c(Nc3cccc(Cl)c3)nc2n1` gave Pf gametocyte 2.
For COc1ccc(OC)c(N/C=C/C(=C(C#N)C#N)N(C)C)c1 the results were Mdm2 ligase inh -36, TNF necrop inh -4, Pf gametocyte 8 and zVAD death inh 1.
For C/C(CCc1ccccc1)=N/NC(=O)C(=O)NC(C)c1ccccc1 (stereo not given) the results were Mdm2 ligase inh -7, TNF necrop inh 1, zVAD death inh 6 and Rad51 HR inh 21.
O=C(COC(=O)/C=C/c1cccs1)Nc1cccc(S(=O)(=O)N2CCCC2)c1 was read as Mdm2 ligase inh -4, TNF necrop inh 0, Pf gametocyte 9, zVAD death inh 3 and Rad51 HR inh 9.
For COc1ccc(C2C(C(=O)N3CCCCC3)CCC(=O)N2c2cc(OC)c(OC)c(OC)c2)cc1 (stereo not given) the results were Mdm2 ligase inh 38*, TNF necrop inh -1, zVAD death inh 0 and Rad51 HR inh -3.
For CC1CCN(S(=O)(=O)c2ccc3nc(-c4ccccn4)cc(C(=O)NCCN(C)Cc4ccccc4)c3c2)CC1 the results were Mdm2 ligase inh -89, TNF necrop inh -3, Pf gametocyte -17, zVAD death inh 0 and Rad51 HR inh 1.
Screening CCOC(=O)C1CCN(CC(=O)Nc2c(C(=O)OC)n(C)c3cccc(C)c23)CC1 returned Mdm2 ligase inh 0, TNF necrop inh -2, Pf gametocyte 25, zVAD death inh 0 and Rad51 HR inh 69*.
Screening O=C(NNc1cccc(Cl)n1)C1CC1 returned Mdm2 ligase inh -20, TNF necrop inh 0, Pf gametocyte 6, zVAD death inh 1 and Rad51 HR inh -11.
`CCN1CCN(Cc2ccc(NC(=O)c3cc(NC(=O)c4ccc5n[nH]nc5c4)cc(OC)c3)cc2C(F)(F)F)CC1` gave Mdm2 ligase inh 6, TNF necrop inh 2, zVAD death inh 0 and Rad51 HR inh -1.
For Cc1nc(NC(=O)/C=C/c2ccccc2)n[nH]1 the results were Mdm2 ligase inh 39*, TNF necrop inh -2, Pf gametocyte -24, zVAD death inh 0 and Rad51 HR inh 8.
Cc1ccc(N(CC(O)CN2CCCCC2)S(=O)(=O)c2ccccc2[N+](=O)[O-])cc1 (stereo not given) was read as Mdm2 ligase inh 6, TNF necrop inh 2, Pf gametocyte 6, zVAD death inh 0 and Rad51 HR inh -6.
`Cc1ccccc1C(=O)NC(C(N)=O)P(=O)(OC(C)C)OC(C)C` (stereo not given) gave Mdm2 ligase inh -8, TNF necrop inh 0, Pf gametocyte -1, zVAD death inh 0 and Rad51 HR inh -5.
`CCOC(=O)C1CCCN(C(=O)c2ccc(CNc3c(N4CCC(C)CC4)c(=O)c3=O)cc2)C1` (stereo not given) gave Mdm2 ligase inh 92*, TNF necrop inh 0, zVAD death inh 2 and Rad51 HR inh -2.
For Cc1cnc(NC(=O)C2(c3ccccc3)CC2)s1 the results were Mdm2 ligase inh -14, TNF necrop inh 63*, zVAD death inh 3 and Rad51 HR inh 13.
Screening CCn1cc(/C=N/NS(=O)(=O)c2ccc(OC)cc2)c(C)n1 returned Mdm2 ligase inh 19, TNF necrop inh 1, Pf gametocyte -6, zVAD death inh 0 and Rad51 HR inh 45*.
O=C(/C=C/c1cccnc1)c1cc(F)ccc1O was read as Mdm2 ligase inh -4, TNF necrop inh -7, Pf gametocyte 17, zVAD death inh 0 and Rad51 HR inh 0.
Screening Cc1ccc(C2/C(=C(\O)c3ccc4c(c3)OCCO4)C(=O)C(=O)N2CCCN(C)C)o1 (stereo not given) returned Mdm2 ligase inh -11, TNF necrop inh 1, zVAD death inh 1 and Rad51 HR inh 94*.
`CCOc1ccc(Oc2ccc(NC(=O)[C@@H](NC(N)=O)[C@@H](C)CC)cc2)cc1` gave TNF necrop inh 3, Pf gametocyte 15, zVAD death inh 1 and Rad51 HR inh -1.
Screening N#CCSc1nc2sc3c(c2c(=O)n1C1CCCCC1)CCCC3 returned Mdm2 ligase inh -10, TNF necrop inh 68*, Pf gametocyte -4, zVAD death inh 12 and Rad51 HR inh 4.
Screening CC(=O)Nc1ccc2c(c1)n(C)c(=O)n2C returned Mdm2 ligase inh -24, TNF necrop inh 0, zVAD death inh 0 and Rad51 HR inh 9.
